Screening data (PubChem)
The entries come from a sample that favours hits as a whole.
IDH1 R132H inh – inhibitors of IDH1 R132H reductase, primary screen, biochemical, plate reader, single point; Isocitrate dehydrogenase [NADP] cytoplasmic (Homo sapiens), O75874; diaphorase/resazurin fluorescence, 60 min; inhibition, % at 10 µM; 0.18% of 70,000 active; AID 624101, 2012; in the data active means inhibition above about 34%; inconclusive means no clear call, values can overlap the other calls; inactive means below about 11%;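 further: 0% = DMSO and 100% = no enzyme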
Target sequence (O75874 whole entry R132H): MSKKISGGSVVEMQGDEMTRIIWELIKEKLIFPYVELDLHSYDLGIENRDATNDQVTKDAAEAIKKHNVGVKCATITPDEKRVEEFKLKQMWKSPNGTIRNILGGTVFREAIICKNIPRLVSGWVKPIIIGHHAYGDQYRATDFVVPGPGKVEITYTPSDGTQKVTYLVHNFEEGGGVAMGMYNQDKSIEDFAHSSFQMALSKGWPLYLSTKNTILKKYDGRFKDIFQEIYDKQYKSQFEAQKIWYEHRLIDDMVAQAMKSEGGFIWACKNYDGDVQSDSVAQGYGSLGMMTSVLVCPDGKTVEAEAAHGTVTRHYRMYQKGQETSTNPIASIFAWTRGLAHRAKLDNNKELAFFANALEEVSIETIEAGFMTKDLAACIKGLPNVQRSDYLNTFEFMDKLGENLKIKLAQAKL
GASC1 inh – inhibitors of GASC-1 (KDM4C) histone demethylase, primary screen, biochemical, single concentration HTS | inhibition, % at 12.5 µM | GST-KDM4C 2-372, H3K9me3 peptide, LANCE TR-FRET | Lysine-specific demethylase 4C (Homo sapiens), Q9H3R0 | 0.15% of 96,000 active;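 active means mean replicate inhibition above about 25%, with at least 55% of replicates also reaching it, limit read from the data, passing the limit was not always enough; inconclusive means only one of those two conditions met; inactive means neither condition met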
Target sequence (Q9H3R0 2-372 limits assumed): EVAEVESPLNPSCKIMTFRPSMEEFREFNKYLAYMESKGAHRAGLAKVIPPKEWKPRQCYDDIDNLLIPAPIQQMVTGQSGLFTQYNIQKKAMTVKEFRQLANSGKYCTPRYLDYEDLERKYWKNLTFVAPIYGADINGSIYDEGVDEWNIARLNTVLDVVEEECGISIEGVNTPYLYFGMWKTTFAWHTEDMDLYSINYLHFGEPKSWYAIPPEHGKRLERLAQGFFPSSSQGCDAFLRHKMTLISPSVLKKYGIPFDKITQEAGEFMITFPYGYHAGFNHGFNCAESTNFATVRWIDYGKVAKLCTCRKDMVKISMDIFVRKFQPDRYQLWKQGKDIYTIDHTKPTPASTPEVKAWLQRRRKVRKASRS
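Material: GST-tagged GASC-1 (JMJD2C) catalytic fragment, aa 2-372. Input: enzyme final amount 10 nM. Medium: HEPES buffer, pH 7.5, plus ascorbate. Reagent: H3K9me3 peptide substrate, Fe(II), 2-oxoglutarate. Doses: single dose. Times: reaction 30 min RT, detection step 1 h RT. Measured by: LANCE TR-FRET. Evaluation: Fall in 671/618 emission ratio as inhibition.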
T cruzi growth-1 – T. cruzi intracellular proliferation inhibitors, primary screen, cell-based, beta-gal Tulahuen parasites, NIH3T3 host, luminescence | inhibition, % at 8.34 µM | T. cruzi beta-gal in NIH3T3, GalScreen luminescence, 90 h | 5.9% of 77,000 active;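 active means mean inhibition above about 93%, with at least 55% of replicates each passing it, limit read from the data, passing the limit was not always enough; inconclusive means only one of those two conditions holds; inactive means neither condition holds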
T cruzi growth-2 – T. cruzi intracellular proliferation inhibitors, confirmation, cell-based, NIH3T3 host, beta-gal parasite, luminescence, cherry-pick; shares compounds with T cruzi growth-1; T. cruzi beta-gal in NIH3T3, GalScreen luminescence, 90 h; inhibition, % at 8.35 µM; 72% of 5,600 active; AID 651739, 2012;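 active means mean replicate inhibition above about 95% and at least 55% of replicates individually reaching it, limit read from the data; inconclusive means only one of the two criteria is met; inactive means neither criterion is met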
T cruzi growth-3 – inhibitors of intracellular T. cruzi replication, confirmation, NIH3T3 host cells, beta-gal parasites, cherry-pick, set 2 | shares compounds with T cruzi growth-1 | T. cruzi beta-gal in NIH3T3, GalScreen luminescence, 90 h | inhibition, % at 2.09 µM | 21% of 5,600 active | AID 651740, 2012;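 active means mean inhibition above about 95%, with at least 55% of replicates also reaching it, limit read from the data; inconclusive means meets just one of the two conditions; inactive means meets neither condition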;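 further: plate controls were neutral control median for no effect and positive control median for full effect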
3T3 cytotox – cytotoxicity in mouse NIH/3T3 fibroblasts, confirmation, cytotoxicity control for T. cruzi proliferation inhibitor project, cell-based, cherry-pick, single point; shares compounds with T cruzi growth-1; 14% of 5,600 active; cytotoxicity (signal decrease), % at 8.35 µM; AID 651742, 2012; NIH/3T3 viability, CellTiter-Glo ATP luminescence, 90 h;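 active means mean signal decrease across replicates above about 35% based on untreated-well scatter, with enough replicates individually passing, limit read from the data; inconclusive means no rule stated though some were filed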;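 further: 0% = median of neutral control wells and 100% = median of positive control wells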
NIH3T3 tox 2 – NIH/3T3 fibroblast cytotoxicity, confirmation, cytotoxicity control, cell-based, cherry-pick, single point, set 2. shares compounds with T cruzi growth-1. NIH/3T3 viability, CellTiter-Glo ATP luminescence, 90 h. inhibition, % at 24.9 µM. 56% of 5,600 active. AID 651744, 2012;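 active means mean loss of cell viability signal at or above a set limit, and enough replicates individually reaching it; inconclusive means meets only the mean limit or only the replicate share; inactive means meets neither condition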;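 further: 0% = median of neutral control wells and 100% = median of positive control wells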
* marks the source's active call; other numbers are inactive results; u = inconclusive; x = no result given.

SMILES	IDH1 R132H inh	GASC1 inh	T cruzi growth-1	T cruzi growth-2	T cruzi growth-3	3T3 cytotox	NIH3T3 tox 2
Cc1ccc(S(=O)(=O)N(C)C[C@H]2Oc3cc(C#CC4CCCC4)ccc3S(=O)(=O)N([C@@H](C)CO)C[C@H]2C)cc1	0.0	5.2	123.2*	93.6	111.5*	22.5	46.3*
COc1ccc(S(=O)(=O)Nc2ccc3c(c2)CC(=O)N([C@@H](C)CO)C[C@H](C)[C@H](CN(C)Cc2ccccc2)O3)cc1	2.6	-0.2	99.3*	99.2*	27.2	14.6	19.2
CCn1c(SCC(=O)Nc2ccc(OC)c(Cl)c2)nnc1-c1ccc(C)cc1	0.0	x	x	x	x	x	x
N#C[C@@H]1[C@H](c2ccc(C3=CCCCC3)cc2)[C@H](CO)N1C(=O)Nc1ccccc1F	x	-2.7	102.4*	110.4*	58.8	-4.8	15.5
Cc1nn(C(C)(C)C)c(OC(=O)c2ccc(Cl)cc2)c1S(=O)(=O)c1ccccc1	0.0	x	x	x	x	x	x
C[C@H](CO)N1C[C@H](C)[C@H](CN(C)Cc2ccc3c(c2)OCO3)OCCCC[C@H](C)Oc2ccc(NC(=O)Nc3ccc(F)cc3)cc2C1=O	x	-4.1	87.9	x	x	x	x
CC(C)NC(=O)N(C)C[C@H]1OCCCC[C@H](C)Oc2ccc(NC(=O)Nc3ccc(C(F)(F)F)cc3)cc2C(=O)N([C@@H](C)CO)C[C@H]1C	0.6	-0.2	49.1	x	x	x	x
c1ccc(-n2c(SCc3nc4ccccc4[nH]3)nnc2-c2cnccn2)cc1	0.2	x	x	x	x	x	x
C[C@@H]1CCCCO[C@@H](CN(C)C(=O)C2CCCCC2)[C@@H](C)CN([C@@H](C)CO)C(=O)c2cc(N(C)C)ccc2O1	x	6.6	46.6	x	x	x	x
C[C@@H]1CCCCO[C@H](CN(C)S(=O)(=O)c2ccccc2)[C@H](C)CN([C@@H](C)CO)C(=O)c2cc(NS(=O)(=O)c3ccc(Cl)cc3)ccc2O1	2.0	-0.2	118.1*	91.6	87.6	-4.2	-10.3
O=C(C[C@H]1CC[C@@H]2[C@H](COC[C@@H](O)CN2S(=O)(=O)c2ccccc2)O1)Nc1ccc(-c2ccccc2)cc1	x	-0.3	68.5	x	x	x	x
C[C@H]1CN([C@@H](C)CO)C(=O)c2cccc(NC(=O)Nc3ccc4c(c3)OCO4)c2O[C@@H]1CN(C)Cc1ccc(Oc2ccccc2)cc1	-0.5	1.5	91.5*	96.3*	63.2	-22.0	-28.4
Cc1cccc(-c2ccc([C@H]3[C@@H](CO)N4CCCCN(C(=O)c5ccncc5)C[C@@H]34)cc2)c1	x	-0.5	79.2	x	x	x	x
C[C@@H]1CCCCO[C@H](CN(C)S(=O)(=O)c2ccc(Cl)cc2)[C@H](C)CN([C@@H](C)CO)C(=O)c2cc(NS(=O)(=O)c3ccc(F)cc3)ccc2O1	1.7	-0.6	72.6	x	x	x	x
CC(NS(=O)(=O)c1ccccc1)C(=O)Nc1ccc(F)c(Cl)c1 (centres undefined)	0.2	x	x	x	x	x	x
O=C(Oc1ccc(-c2ccccc2)cc1)C(Cc1ccccc1)N1C(=O)C2C3CCC(C3)C2C1=O (centres undefined)	-0.3	x	x	x	x	x	x
O=C(CN1CCCCC1)Nc1sc2c(c1C(=O)Nc1ccc(Cl)cc1)CCC2	0.2	x	x	x	x	x	x
COC(=O)c1ccc(Cl)c(NC(=O)CSc2nnc(-c3cc(OC)cc(OC)c3)o2)c1	-0.3	x	x	x	x	x	x
Cc1ccc(S(=O)(=O)N2CC[C@@H]3[C@@H](CO)Nc4ccc(C#Cc5cccc(F)c5)cc4[C@@H]32)cc1	x	-0.5	99.2*	100.8*	108.1*	39.1*	56.7*
COc1ccc(-c2ccc([C@H]3[C@@H](CO)N4CCCCN(C(=O)c5ccc(F)cc5)C[C@H]34)cc2)cc1	x	0.3	94.5	x	x	x	x
Cc1ccccc1-c1ccc([C@H]2[C@@H](CO)N3CCCCN(C(=O)Nc4ccc(F)cc4)C[C@@H]23)cc1	x	-1.0	104.1*	106.8*	94.5	1.4	55.6*
CC(C)NC(=O)N1CCCCN2[C@H](CO)[C@H](c3ccc(C#CC4CC4)cc3)[C@@H]2C1	x	2.9	30.2	x	x	x	x
Cc1cccc(C)c1NC(=O)C1CC=CCC1C(=O)O (centres undefined)	0.2	x	x	x	x	x	x
CC1(C(=O)NCCCn2ccnc2)CC1(Cl)Cl (centres undefined)	4.5	x	x	x	x	x	x
C[C@@H]1CN([C@@H](C)CO)C(=O)c2ccccc2-c2ccccc2CO[C@@H]1CN(C)Cc1ccncc1	-0.1	1.5	u	38.0	-30.3	11.3	u
SMILES	IDH1 R132H inh	GASC1 inh	T cruzi growth-1	T cruzi growth-2	T cruzi growth-3	3T3 cytotox	NIH3T3 tox 2
Cc1ccc(-c2csc3nnc(SCC(=O)Nc4ccc5c(c4)OCCO5)n23)cc1	0.0	x	x	x	x	x	x
C[C@H](CO)N1C[C@H](C)[C@H](CN(C)Cc2ccc(-c3ccccc3)cc2)Oc2ccc(NC(=O)CCN3CCOCC3)cc2CC1=O	-1.1	2.1	18.1	x	x	x	x
Cc1ccc(-n2c(C)nnc2SCC(=O)Nc2ccc(Cl)cc2Cl)cc1	-0.4	x	x	x	x	x	x
COc1ccc(CNc2nc(-c3ccc(Cl)cc3)nn2C(=O)c2ccco2)cc1	1.2	x	x	x	x	x	x
C[C@@H]1CCCCO[C@@H](CN(C)C(=O)C2CCCCC2)[C@H](C)CN([C@H](C)CO)C(=O)c2cc(NC(=O)Nc3ccc(C(F)(F)F)cc3)ccc2O1	0.7	-1.8	100.0	x	x	x	x
C[C@@H]1CN([C@@H](C)CO)C(=O)c2cc(NC(=O)Cc3ccccc3)ccc2O[C@@H]1CN(C)Cc1ccc(C(=O)Nc2ccccc2N)cc1	x	-0.5	44.5	x	x	x	x
OC[C@@H]1[C@H](c2ccc(-c3cccnc3)cc2)[C@H]2CN(Cc3ccccn3)CCCCN12	x	1.7	108.6*	97.5*	75.0	3.6	6.4
CC(C)NC(=O)N1CCCCN2[C@H](CO)[C@@H](c3ccc(C#Cc4ccccc4)cc3)[C@@H]2C1	x	-1.4	101.0*	107.4*	91.2	30.0	104.8*
COc1ccc(NC(=O)Nc2ccc3c(c2)C(=O)N([C@@H](C)CO)C[C@@H](C)[C@H](CN(C)C(=O)C2CCCCC2)OCCCC[C@@H](C)O3)cc1	x	0.3	u	u	15.7	-4.0	-2.2
COc1ccccc1-c1ccc([C@@H]2[C@H](C#N)N(C(=O)C3CC3)[C@H]2CO)cc1	x	-6.4	101.8*	48.5	-3.3	13.3	46.9*
CS(=O)(=O)NN1C(=O)c2ccccc2NC12CCCCC2	-0.3	x	x	x	x	x	x
COCC#Cc1ccc2c(c1)O[C@@H](CN(C)CC1CC1)[C@@H](C)CN([C@H](C)CO)S2(=O)=O	0.6	0.4	x	x	x	x	x
C[C@H](CO)N1C[C@H](C)[C@@H](CN(C)C(=O)C2CC2)Oc2cc(C#Cc3ccncc3)ccc2S1(=O)=O	x	-0.4	123.4*	-15.4	16.6	-10.0	61.6*
